What is called EC50 is the concentration at which the effect is half-maximal. A high value points to a less potent agent.

One assay deals with T1, apALNR (Aplysia californica, UniProt A0ABM0K1K5).
T1 sequence (A0ABM0K1K5 1-578): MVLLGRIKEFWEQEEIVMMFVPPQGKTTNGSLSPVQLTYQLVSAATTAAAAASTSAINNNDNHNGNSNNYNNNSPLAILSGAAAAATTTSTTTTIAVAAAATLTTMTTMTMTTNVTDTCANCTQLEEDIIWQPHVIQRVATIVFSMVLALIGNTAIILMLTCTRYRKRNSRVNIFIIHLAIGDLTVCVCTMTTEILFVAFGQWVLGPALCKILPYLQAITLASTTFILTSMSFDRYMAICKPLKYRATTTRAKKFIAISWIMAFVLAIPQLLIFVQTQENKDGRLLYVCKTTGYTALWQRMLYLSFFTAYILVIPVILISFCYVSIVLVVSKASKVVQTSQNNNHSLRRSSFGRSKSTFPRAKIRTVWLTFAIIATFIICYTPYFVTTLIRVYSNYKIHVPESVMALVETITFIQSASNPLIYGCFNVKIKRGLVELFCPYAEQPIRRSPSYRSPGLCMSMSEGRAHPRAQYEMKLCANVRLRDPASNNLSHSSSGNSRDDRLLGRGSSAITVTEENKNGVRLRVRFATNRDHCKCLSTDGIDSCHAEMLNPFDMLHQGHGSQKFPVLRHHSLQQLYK
The format is cell-based.

A further assay deals with Aplysia feeding network. Put plainly: Feeding network. The format is cell-based. The settings on record: intact buccal and cerebral ganglia; peptide perfusion vs control. The procedure, abridged:
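Intact buccal plus cerebral ganglia were recorded intra- and extracellularly during peptide perfusion. A peptide scored active when perfusion gave statistically higher circuit activity than control without peptide. Means were compared by repeated-measures one-way ANOVA, assuming sphericity, with Bonferroni post test.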

Bounds are passed on as bounds.

Substance H-SYADSKDEESNAALSDFAED-OH gave an EC50 on apALNR greater than 50 µM. Besides, the “feeding network (electrophys.)” value in the assay on Aplysia feeding network is reported as “not active”.

Values taken from paper PMC5962930 (ACS Chemical Biology, 2018).
